SIRT5 inh – SIRT5 desuccinylase inhibitors, primary screen, biochemical, fluorescence imaging, single point, set 5; Purified SirT5, succinyl-peptide AMC, trypsin-coupled fluorescence; inhibition, % at 15 µM; 330,000 compounds, 1.1% hits; in the data active means inhibition above about 15%; inconclusive means no clear call, values can overlap the other calls
Target sequence (Q9NXA8 whole entry, looked up): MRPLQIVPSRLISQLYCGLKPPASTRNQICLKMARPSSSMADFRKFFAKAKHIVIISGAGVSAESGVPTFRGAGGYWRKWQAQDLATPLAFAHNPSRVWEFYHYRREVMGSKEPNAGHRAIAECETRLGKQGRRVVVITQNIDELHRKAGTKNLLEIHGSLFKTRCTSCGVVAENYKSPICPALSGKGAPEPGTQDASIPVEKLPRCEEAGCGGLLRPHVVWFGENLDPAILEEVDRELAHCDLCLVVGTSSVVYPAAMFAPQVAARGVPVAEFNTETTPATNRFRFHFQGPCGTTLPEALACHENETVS
CaV13 ICDI inh – Primary screen for inhibitors of IQ motif and Ca2+-dependent inactivation inhibitor domain binding in CACNA1D, Förster resonance energy transfer in living cells, …; HEK cells, CFP/YFP FRET ICDI-IQ, plate reader, 10 min; percent FRET-ratio fall versus neutral wells; inhibition, % at 12.3 µM; 340,000 compounds, 0.098% hits; AID 743397;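 active means mean replicate inhibition of at least 30% and at least 1% of replicates passing that level; inconclusive means only one of the two criteria is met; inactive means neither criterion is met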;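 further: 0% = median of the neutral control wells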
S100A4 MyoIIA – inhibitors of S100A4-myosin IIA peptide binding, primary screen, biochemical, fluorescence polarization, TAMRA-MyoIIA peptide. Protein S100-A4 (Homo sapiens), P26447. inhibition, % at 10.7 µM. 360,000 compounds, 0.14% hits;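 active means mean inhibition of at least 70% across replicates, with every replicate also reaching that level; inconclusive means mean inhibition reaches 70% but some replicates fall short; inactive means mean inhibition below 70%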
Target sequence (P26447 whole entry, looked up): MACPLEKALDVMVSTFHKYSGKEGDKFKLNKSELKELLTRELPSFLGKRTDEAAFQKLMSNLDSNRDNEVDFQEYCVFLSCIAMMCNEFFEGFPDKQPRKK
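Compound dosing: one dose per compound; test system: human S100A4 monomer with TAMRA-labelled myosin IIA peptide; probe or stimulus: TAMRA-labelled myosin IIA heavy-chain peptide probe, 5 nM; medium: HEPES buffer with Ca2+, pH 7.2; schedule: 5 min incubation before reading; benchmarks: neutral control DMSO, positive control TFP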
DENV2 CPE rescue – inhibitors of DENV2 cytopathic effect, primary screen, cell-based, plate reader, single concentration | CPE inhibition, % at 9.99 µM | 350,000 compounds, 1.7% hits | DENV2-infected cells, cytopathic effect rescue | AID 651640, 2012; in the data active means CPE inhibition above about 20%, passing the limit was not always enough; inconclusive means no clear call, values can overlap the other calls; tested in BHK-21 cells;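 further: 0% = median of neutral control wells and 100% = median of positive control wells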
AF4-AF9 inh – inhibitors of AF4 peptide binding to AF9, primary screen, biochemical, AlphaScreen, biotin-AF4 peptide, FLAG-AF9, single point; Protein AF-9 (Homo sapiens), P42568; inhibition, % at 10 µM; 350,000 compounds, 0.47% hits;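 active means every replicate reaching a set inhibition limit, whatever the replicate mean, cut at about 25% in these data; inconclusive means mean inhibition reaches that limit but some replicates miss it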;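 further: 0% = plate neutral control median and 100% = total signal loss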
* marks the source's active call; other numbers are inactive results; ? = inconclusive; · = no result shown. A selection: hits, their analogues and other compounds. The true share with any hit is near 2.7%.

SMILES	SIRT5 inh	CaV13 ICDI inh	S100A4 MyoIIA	DENV2 CPE rescue	AF4-AF9 inh
CCCC#Cc1ccc2c(c1)O[C@@H](CN(C)Cc1ccncc1)[C@H](C)CN([C@H](C)CO)S2(=O)=O	-1	·	9	-8	8
COc1cc(/C=N/NC(=O)c2cc(C)oc2C)cc(OC)c1OC	-1	-5	-1	·	1
COC(=O)[C@]12C[C@H](CC(=O)NCc3ccc(C)o3)C(=O)N(Cc3ccc4c(c3)OCO4)C1=C[C@H](C(C)(C)C)O[C@@H]2C	·	-10	0	?	0
CC(=O)Nc1cc(-c2cccc(C(=O)NCCN(C)C)c2)cn2c(-c3cccc(C(F)(F)F)c3)cnc12	·	-10	-11	9	26*
CO[C@H]1CN(C)C(=O)c2cc(NS(C)(=O)=O)ccc2OC[C@H](C)N(C(=O)CC2CC2)C[C@H]1C	1	·	8	10	-10
CC(C)n1c(O)c(N=NC(=O)C2COc3ccccc3O2)c2ccccc21 (configuration not stated)	-2	-7	1	-1	39*
CCCN1CCC(=O)N([C@H](CSc2ccccc2)Cc2ccccc2)CC1	·	-5	-2	49*	6
Cc1[nH]c2ccccc2c1C(=O)c1c(N)[nH]c(C(=O)c2ccc(Br)cc2)c1-c1ccc(Br)cc1	-11	-16	1	-8	·
COc1ccc2c3c(n(C)c2c1)[C@H](CO)N(C(C)=O)CC31CN(C(=O)C2CC2)C1	·	·	·	66*	-1
Cc1nc2cc(C(=O)N3CCc4ccccc43)ccc2n1-c1ccc(F)c(F)c1	16*	-15	2	8	-3
Cc1ccc(C(=O)NNC(=O)c2ccccc2-n2cccc2)cc1	-2	-5	-2	14	2
CCCc1ccc(OCC(O)CN2CCN(c3ccccc3)CC2)cc1 (configuration not stated)	·	-6	-2	12	3
O=C([C@H]1O[C@@H](n2ccc(=O)[nH]c2=O)[C@H](O)[C@@H]1O)N1CCN(c2ccc(Cl)cn2)CC1	-5	·	-18	45*	1
Cc1nnc(SCC(=O)N2CC(=O)Nc3ccccc32)s1	-3	-2	-4	8	-2
CCC(=O)N1CCCCN2[C@H](CO)[C@@H](c3ccc(C#Cc4cccnc4)cc3)[C@H]2C1	2	·	-2	-7	7
CCCn1c(SCC(=O)Nc2nccs2)nnc1-c1cccnc1	·	-6	·	·	·
CCn1cc(C(=O)NC(C)CCc2ccccc2)c(=O)c2cc(S(=O)(=O)N(C)C)ccc21 (configuration not stated)	-3	-3	-3	51*	2
OC[C@@H]1[C@H](c2ccc(-c3cccc(F)c3)cc2)[C@@H]2CN(CCC(F)(F)F)CCCCN12	0	·	-13	41*	9
O=C(O)c1ccc(COc2ccc([N+](=O)[O-])cc2)o1	19*	-21	-3	15	-2
COc1ccccc1CNC(=S)Nc1ccc2nc(N3CCN(C)CC3)cc(C)c2c1	-21	-2	-1	-15	27*
OC[C@H]1[C@H](c2ccc(-c3cccnc3)cc2)[C@@H]2CN(CC3CCOCC3)CCCCN12	-2	·	8	5	-1
C/C=C/c1ccc([C@@H]2[C@H](CO)N(C(=O)CC)C23CN(C(=O)c2ccccc2)C3)cc1	1	·	-3	-9	0
COc1ccc2c3c(n(C)c2c1)[C@@H](CO)NCC31CN(Cc2cc(-c3ccccc3)on2)C1	·	·	2	10	5
C[C@@H]1CN([C@H](C)CO)C(=O)c2cc(N(C)C)ccc2O[C@H]1CN(C)Cc1ccc(-c2ccccc2)cc1	5	·	-1	10	50*
CC(=O)Nc1cccc(-c2cc(NC=O)c3ncc(-c4ccc(C(C)=O)cc4)n3c2)c1	·	-10	5	34*	0
SMILES	SIRT5 inh	CaV13 ICDI inh	S100A4 MyoIIA	DENV2 CPE rescue	AF4-AF9 inh
COc1ccc2nc3c(cc2c1)c(NC(=O)c1cccs1)nn3CC(C)C	·	56*	·	·	·
O=C1c2cccc3c(O)ccc(c23)C(=O)N1Cc1ccco1	8	-24	17	24*	1
CN1C(=O)c2cc(NC(=O)NCc3ccccc3)ccc2OC[C@H]2O[C@H](CC(=O)NCC3CCCCC3)CC[C@H]21	0	·	7	98*	-12
C=CCN(c1ccccc1)S(=O)(=O)c1cccc(C(=O)NCc2ccncc2)c1	5	-5	-13	14	1
C/C=C/c1ccc2c(c1)O[C@H](CN(C)C)[C@H](C)CN([C@@H](C)CO)S2(=O)=O	2	·	-9	3	-2
C[C@@H](O)C#Cc1ccc2c(c1)O[C@H](CN(C)C(=O)C1CC1)[C@@H](C)CN([C@@H](C)CO)S2(=O)=O	4	·	?	-4	-4
CO[C@H]1CN(C)C(=O)c2ccc(NC(=O)NC(C)C)cc2OC[C@H](C)N(C)C[C@H]1C	-3	·	3	5	0
Cc1ccc(-c2ccc(SCC(=O)N3CCN(c4ccccc4)CC3)nn2)cc1	·	-5	·	·	·
O=C(Nc1ccc(F)cc1)N1C[C@@H]2[C@H](c3ccccc31)[C@@H](CO)N2Cc1ccccc1Cl	0	·	3	?	3
CC(C)NC(=S)N/N=C/c1sc(N2CCCCC2)nc1-c1cccs1	5	-30	-33	7	-1
C[C@H]1CN([C@@H](C)CO)C(=O)c2c(c3ccccc3n2C)-c2ccccc2CO[C@@H]1CN(C)C(=O)c1cc(Cl)cc(Cl)c1	1	·	2	-2	7
Cc1ccc(S(=O)(=O)Nc2ccc3c(c2)C(=O)N([C@@H](C)CO)C[C@@H](C)[C@H](CN(C)S(=O)(=O)c2ccccc2)OCCCC[C@@H](C)O3)cc1	9	·	-2	9	-2
COc1ccc(-c2cn(CC[C@@H]3CC[C@H](NC(=O)Nc4ccc(F)cc4)[C@H](CO)O3)nn2)cc1	3	·	1	95*	-3
COCC(=O)Nc1ccc2c(c1)C(=O)N(C)C[C@H](OC)[C@H](C)CN(C(=O)COC)[C@H](C)CO2	-2	·	4	24*	3
